The experiment has as its system PC-12. Description: Modulation of Gal4-fused VP16 expressed in PC12 cells co-transfected with UAS repoter gene assessed as decrease in luciferase activity at 5 to 100 uM incubated for 18 hrs by luciferase reporter gene assay. Format: cell-based. The note with it: Human alphaherpesvirus 2, filed as modulator, dose 5-100 µM. In short, it runs like this:
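Cells in 10-cm dishes were transfected with Gal4-VP16 expression plasmid (2 μg) plus 5xUAS-luciferase reporter (2 μg) for 18 h. They were replated at 10,000 cells/well for 4 h, then given ligand or vehicle (water, ethanol or DMSO) in quadruplicate for 18 h. Luciferase was read with Britelite Plus. Fold change is versus vehicle-treated cells, with one-way ANOVA versus vehicle.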
For orientation: In a reporter assay the amount or activity of a reporter protein is the signal.

Calls of active or inactive are those of the source. The rule behind the calls is not given here.

Take `CCCCCCCC(=O)c1c(O)cc(O)cc1CC(=O)OCC` [CYTOSPORONE B]: the result was Active.

(Values after ChEMBL document CHEMBL5030505, “Assessment of NR4A Ligands That Directly Bind and Modulate the Orphan Nuclear Receptor Nurr1” (J Med Chem, 2020).)
